Laboratory results reported in the EternaBench riboswitch data.

Test system: MS2 coat protein
Assay: apparent Kd, MS2 coat protein; higher = weaker binding; RNA-MaP array; FMN 200 µM where present
Procedure, shortened: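 In 100 mM Tris-HCl pH 7.5, 80 mM KCl, 4 mM MgCl2, BSA, DTT, yeast tRNA and Tween-20, SNAP-549-labelled MS2 coat protein was titrated from 0.7 or 1.5 nM, doubling to 3 µM, over designs transcribed by stalled E. coli RNA polymerase on Illumina sequencing-chip clusters. This was done first without ligand, then with ligand held constant. After green signal was normalised to red-channel RNA signal and control-cluster median Fmax, the apparent Kd was taken as the median of filtered per-cluster binding-curve fits.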

[1] = designed as: ON switch for flavin mononucleotide, no ligand
[2] = ligand present: flavin mononucleotide, designed as: ON switch for flavin mononucleotide
[3] = designed as: OFF switch for flavin mononucleotide, no ligand
[4] = ligand present: flavin mononucleotide, designed as: OFF switch for flavin mononucleotide

GGUACCAUCACAGGAUAUGCUUUCCUUUGGGAAGCAGAAGGGUGUAACAUGAGGAUCACCCAUGUGGUGCCAGGGCGUGAGCCU
apparent Kd [1]: 216 nM
apparent Kd [2]: 16 nM

AUCAGCUCGUCAGGAUAUACGUCACUGCGUCAGCAGUCUGGUAAGAUCACAUGAGGAUCACCCAUGUAGAAGGGACGAGCUGAU
apparent Kd [3]: 19.1 nM
apparent Kd [4]: 288 nM

GGUUCCAUCGCAGGAUAUGCUAUCCUUUGGGUAGCAGAAGGGUGAUAACAUGAGGAUCACCCAUGUGGAACCGGGCGUGAGCCC
apparent Kd [1]: 177 nM
apparent Kd [2]: 1050 nM

UUGUUGUGAGUAAGGAUAUGAUGCAGGAAACUGCGUCAGAAGGUACAUGAGGAUCACCCAUGUUAAUUUUGUUU
apparent Kd [3]: 16.8 nM
apparent Kd [4]: 23.5 nM

CAUAAGAUAGGAUAUACAGGCCCGUCUUCAUAUUGAUCCCGACAUGAGGAUCACCCAUGUAGAAGGAUCAUAUG
apparent Kd [3]: 13.5 nM
apparent Kd [4]: 13.4 nM

AUGCUUUUUGUAGGAUAUACAUUUUGUACGUAUGUAGAAGGACAUGAGGAUCACCCAUGUAAAUUAUUAUUAAAUAUCAUACUU
apparent Kd [3]: 45.8 nM
apparent Kd [4]: 31.8 nM

UCAUUUCUGUAAGGAUAUAUAAACAUGACGAUACAUGAGGAUCACCCAUGUAUAGAAGGUACAAAUACAUAUAAUGCAAUGUUC
apparent Kd [3]: 16.9 nM
apparent Kd [4]: 12.9 nM

AGUCGGAGCAGAGGAUAUUACAUGAGGAUCACCCAUGUAUUAAAUGGAAGCUGGAAACAGCAAUGUAAGAAGGCUGCUCCGACA
apparent Kd [3]: 62.4 nM
apparent Kd [4]: 284 nM

UGAUUCGAGGCUAAGCCUCCAUCACAGGAUAUGCACGAGACAUGAGGAUCACCCAUGUGGCGAAGGCAGAAGGGUGAUACGUCU
apparent Kd [1]: 197 nM
apparent Kd [2]: 24.6 nM

UAAAUUAACAAGAAGGCUAACAUGAGGAUCACCCAUGUUGUACAUGGAUAUAGAGGAUAUUGCUAAUAAUUAUUUAUCAUAAUU
apparent Kd [3]: 24.4 nM
apparent Kd [4]: 20.1 nM

AAGACAUGAGGAUCACCCAUGUAAAGACCGGUCAAUCAAUGUGAGGAUAUUCCAUAAUUGAUAGGGAAGAAGGCACUGGGUUGA
apparent Kd [1]: 106 nM
apparent Kd [2]: 50.2 nM

AUCAUCUUGUCAGGAUAUGCGUGUCGACGAAAGUAGACAAUCUUGAUAACAUGAGGAUCACCCAUGUAGAAGGGACGAGAUGAU
apparent Kd [3]: 21.6 nM
apparent Kd [4]: 24.5 nM

GUAUCAUACCAAGGAUAUUUAGGACUUGGAUAGACAUGAGGAUCACCCAUGUGGCGUUAGUCACGGGAGAAGGUGGUAUGAUAC
apparent Kd [1]: 103 nM
apparent Kd [2]: 20.7 nM

AUUAAACAUGAGGAUCACCCAUGUCAACAAAGUCGAGGAUAUGGGCAAAUAAAUUAAGAACCAGAAGGCGAAUAAU
apparent Kd [1]: 435 nM
apparent Kd [2]: 40.5 nM

AGCACGAAAGUGCAACGAUGUAGCAGAAGGACAUGAGGAUCACCCAUGUAAGGUCUAUGACCAAUGUAGGAUAUGCUACAUCGA
apparent Kd [3]: 6.62 nM
apparent Kd [4]: 35 nM

CGACAGUACACAGGAUAUCCUCGACUUUGUCGAGGAGAAGGGUGUAAACAUGAGGAUCACCCAUGUAUACUGUCGAAAUAUAAU
apparent Kd [1]: 350 nM
apparent Kd [2]: 38.7 nM

GACAUACAUGAGGAUCACCCAUGUACAAACGUACAAGGAUAUGUGUGGAAACCGUACUAUACAGAAGGUGUUUGUC
apparent Kd [1]: 47.6 nM
apparent Kd [2]: 41.5 nM

UCAUGUAUGUAGGAUAUCGAUGUCUUCGGACAUCGAGAAGGACGUACAUGAGGAUCACCCAUGUAACUUGCAUG
apparent Kd [3]: 17.9 nM
apparent Kd [4]: 16.6 nM

ACAUACAUUCGAGGAUAUCGGUGAACAUAUUAACGAGAAGGCGAUAUAAUUUUUAAUCUUAUAAACAUGAGGAUCACCCAUGUA
apparent Kd [1]: 21.9 nM
apparent Kd [2]: 20.2 nM

UUUGCAUUCCGAGGAUAUUCAUAUAAUAAAUACACAUGAGGAUCACCCAUGUGGCGAUAGCCUAGGGAGAAGGCGGUUUGCUUU
apparent Kd [1]: 22.3 nM
apparent Kd [2]: 24 nM

GGUACUCAAAGAGUACCAAUACGAACAUGAGGAUCACCCAUGUAGGAUAUGCUACUCAAAGAGUAGCAGAAGGACAUGUGCCUC
apparent Kd [3]: 418 nM
apparent Kd [4]: 38.5 nM

CGUCAUUACUCAGGAUAUGCAUCAUACUUGAGGGCAGAAGGGAGUACAUGAGGAUCACCCAUGUACUAUGGGUGCCUAAGAGGU
apparent Kd [3]: 18.7 nM
apparent Kd [4]: 101 nM

GGGAAGUUAGGAUAUGCUGCUCGUCACUUGCGUGAUGAGUAGCAGAAGGAACAUGAGGAUCACCCAUGUAAAGA
apparent Kd [3]: 34.3 nM
apparent Kd [4]: 37.5 nM

ACAUGAUUCAAGAAGGAUGUAUUUGAUUUGAUCAUAGGAUAUUGUUAUUUUGUUUACUCUAAUAACAUGAGGAUCACCCAUGUA
apparent Kd [1]: 14.4 nM
apparent Kd [2]: 10.4 nM

UGUUGUAUUACAGGAUAUCUAGUAUUUUUGUUUAGAGAAGGGUAUUCACAUGAGGAUCACCCAUGUAUAUACGAGGAAGUUGUG
apparent Kd [1]: 57.2 nM
apparent Kd [2]: 63.7 nM

UGGAAACAUGAGGAUCACCCAUGUAAAAGGUGGUCAGGAUAUGCGAAAAGAAAAAGAAAAGUAGAAGGGACAAGAA
apparent Kd [1]: 459 nM
apparent Kd [2]: 1200 nM

CGCAACUCUUCACAUGUAAACAUGAGGAUCACCCAUGUAUUGAGAAGGAGGAAGAAGAGAGAUUCCUAGGAUAUCAGAGUUGCG
apparent Kd [3]: 6.42 nM
apparent Kd [4]: 5.84 nM

CAGCAAAGGUAGAAGGCAGUACUGAUACAGUACUGAGGAUAUACAUGAGGAUCACCCAUGUUCUUCAGCUGGAAAUAAAUAAAA
apparent Kd [3]: 8.98 nM
apparent Kd [4]: 134 nM

ACAUGAGGAUCUCCCAUGUAAAAUUAGGAUAUAUGACUGCACAUGAGGAUCACCCAUGUUUUACCGUAGAAGGGAUAAAUAAUU
apparent Kd [1]: 867 nM
apparent Kd [2]: 855 nM

GACUGACAUGAGGAUCACCCAUGUAUUCGAGCAUGAGGAUAUAUGACACGUCAUCGGCGGAUAGAAGGCAUGGUUG
apparent Kd [1]: 124 nM
apparent Kd [2]: 185 nM

CGCAUGCGUAGAAUUAGUUGCUGACAGGAUAUGACAUGAGGAUCACCCAUGUGAUUUAAGAAGAGUCAGAAGGGUCACGAUGCG
apparent Kd [3]: 10.7 nM
apparent Kd [4]: 15.1 nM

AUAUAAUAUCAGGAUAUGACUAGCUUCGGCUAGUCAGAAGGGAUGACAUGAGGAUCACCCAUGUGAUCAUAUAU
apparent Kd [3]: 35.7 nM
apparent Kd [4]: 153 nM

UACGUACAGAAGAACUCCGGGUCCAGAAGGGACAUGAGGAUCACCCAUGUACCGUUGAUUGCUUGUCAGGAUAUGGACCCAGCC
apparent Kd [3]: 7.75 nM
apparent Kd [4]: 26.8 nM

CCACGAGACUAAGGAUAUGGAGUGUCAACAUAAAACAUGAGGAUCACCCAUGUAAAGAGUACAAUUCAGAAGGUAGAGACGUGG
apparent Kd [1]: 21.9 nM
apparent Kd [2]: 21.5 nM

GACAUACAUGAGGAUCACCCAUGUUCAAACGAACAAGGAUAUGUGUGGAAACCAUACUAUACAGAAGGUGUCUGUC
apparent Kd [1]: 81.7 nM
apparent Kd [2]: 97.7 nM

CUUAGACAUGAGGAUCACCCAUGUGAGGAUAUGAUGCGAUCGUCGAAAGACGAUAGCAUCAGAAGGUACAAAUG
apparent Kd [3]: 86 nM
apparent Kd [4]: 67 nM

ACCCGCAGCCGUCAGGAUAUGUUCGCGUCAACAUGAGGAUCACCCAUGUGUGACAAGAAGUACACGCAGAAGGGAUCAAUGCGGG
apparent Kd [1]: 16.4 nM
apparent Kd [2]: 18.3 nM

AUAUAUAACUAAGGAUAUCUGUAUUUUGUUGAAACAUGAGGAUCACCCAUGUUCAUGAAAUUAUAGGAGAAGGUAGAUAUAUAU
apparent Kd [1]: 4.93 nM
apparent Kd [2]: 4.54 nM

GACUUGGCUACAUGAGGAUCACCCAUGUUUGACUGGAUCAAUUAGGAUAUAGUGAUAUGCAACAAUUAGAAGGGAUGUUUACGG
apparent Kd [1]: 56.6 nM
apparent Kd [2]: 45.2 nM

CACAAGAAAGUCGAACGUGUAACGAGAAGGUCUACAUCACAACAUGAGGAUCACCCAUGUGAUAAGAAGGAUAUUGUUGCGCGG
apparent Kd [3]: 8.76 nM
apparent Kd [4]: 8.32 nM

UACAGACAUGAGGAUCACCCAUGUGAGGAUAUCGAUAACGAUAACAUAAUAUAAACGGCGAGAAGGCACAGCAU
apparent Kd [3]: 31.7 nM
apparent Kd [4]: 34.9 nM

AAAUCACAUGAGGAUCACCCAUGUGAGGAUAUGAUACUAUGUACUUCGGUACAUAGUAUCAGAAGGCAUGUGGA
apparent Kd [3]: 32 nM
apparent Kd [4]: 36.8 nM

ACAUGAGGAUCACCCAUGUAGAAUGAAGAAGGAUGUUACUUGAGACUCACCCAUGUACAUAGGACAUAGGAUAUUCUAAUAAUU
apparent Kd [1]: 10.1 nM
apparent Kd [2]: 7.83 nM

GCCAUCACAUGAGGAUAUGCUCCCGUUUCGGGAGCAGAAGGCAUGUCAUAAGACAUGAGGAUCACCCAUGUAUUUAAGAUGGCA
apparent Kd [1]: 227 nM
apparent Kd [2]: 9.52 nM

GGUGGACAUGAGGAUCACCCAUGUGAGGAUAUCGGCCGGUUCGUGGUGGCUGGCGUCUCGAGAAGGCGCAUAGU
apparent Kd [3]: 35 nM
apparent Kd [4]: 45.7 nM

AUAUCUCAAUUAGAUCCAAUACGAACAUGAGGAUCACCCAUGUAGGAUAUGCUAGAAGUUGUGUUGCAGAAGGACAUAUACCUU
apparent Kd [3]: 41.4 nM
apparent Kd [4]: 38.6 nM

ACAUGAGGAUCACCCAUGUGUCAACCAGAAGGCACAUUACGUAUUUCUAUGUGUGCGUAAAUAAGUGAGGAUAUGGAUAAUAGA
apparent Kd [1]: 11.2 nM
apparent Kd [2]: 7.21 nM

GAUUAACAUGAGGAUCACCCAUGUGAGGAUAUGGACUGGCUCACUUUCCGAUUCGGGUCUAGAAGGCGCAUCUU
apparent Kd [3]: 33.5 nM
apparent Kd [4]: 33.2 nM
